ChEMBL document CHEMBL2169869, “Assay and inhibition of diacylglycerol lipase activity” (Bioorg Med Chem Lett, 2012)

Key:
[1] = molecular target: T1, Monoglyceride lipase (Homo sapiens) (UniProt Q99685); test: Inhibition of human N-terminal histidine tagged full length MAGL expressed in Escherichia coli at 10 uM by coumarin ester substrate fluorescence assay
T1 sequence (whole entry): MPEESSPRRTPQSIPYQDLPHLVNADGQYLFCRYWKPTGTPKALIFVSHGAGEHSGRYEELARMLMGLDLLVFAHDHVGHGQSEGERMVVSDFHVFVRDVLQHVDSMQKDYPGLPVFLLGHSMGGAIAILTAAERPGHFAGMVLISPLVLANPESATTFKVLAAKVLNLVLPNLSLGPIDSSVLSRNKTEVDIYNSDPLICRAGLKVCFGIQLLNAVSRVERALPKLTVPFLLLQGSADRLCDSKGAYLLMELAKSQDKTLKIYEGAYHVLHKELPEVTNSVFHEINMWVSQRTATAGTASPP

[2] = tested on: Bacteria; test: Inhibition of bacterial lipoprotein lipase at 10 uM by FRET assay
[3] = molecular target: T2, Diacylglycerol lipase-alpha (Homo sapiens) (UniProt Q9Y4D2); test: Inhibition of human DAGLalpha expressed in HEK293T cell membrane using [14C]SAG substrate at 10 uM in detergent free solution by […]; assay type: cell-based; conditions: HEK-293T
T2 sequence (whole entry): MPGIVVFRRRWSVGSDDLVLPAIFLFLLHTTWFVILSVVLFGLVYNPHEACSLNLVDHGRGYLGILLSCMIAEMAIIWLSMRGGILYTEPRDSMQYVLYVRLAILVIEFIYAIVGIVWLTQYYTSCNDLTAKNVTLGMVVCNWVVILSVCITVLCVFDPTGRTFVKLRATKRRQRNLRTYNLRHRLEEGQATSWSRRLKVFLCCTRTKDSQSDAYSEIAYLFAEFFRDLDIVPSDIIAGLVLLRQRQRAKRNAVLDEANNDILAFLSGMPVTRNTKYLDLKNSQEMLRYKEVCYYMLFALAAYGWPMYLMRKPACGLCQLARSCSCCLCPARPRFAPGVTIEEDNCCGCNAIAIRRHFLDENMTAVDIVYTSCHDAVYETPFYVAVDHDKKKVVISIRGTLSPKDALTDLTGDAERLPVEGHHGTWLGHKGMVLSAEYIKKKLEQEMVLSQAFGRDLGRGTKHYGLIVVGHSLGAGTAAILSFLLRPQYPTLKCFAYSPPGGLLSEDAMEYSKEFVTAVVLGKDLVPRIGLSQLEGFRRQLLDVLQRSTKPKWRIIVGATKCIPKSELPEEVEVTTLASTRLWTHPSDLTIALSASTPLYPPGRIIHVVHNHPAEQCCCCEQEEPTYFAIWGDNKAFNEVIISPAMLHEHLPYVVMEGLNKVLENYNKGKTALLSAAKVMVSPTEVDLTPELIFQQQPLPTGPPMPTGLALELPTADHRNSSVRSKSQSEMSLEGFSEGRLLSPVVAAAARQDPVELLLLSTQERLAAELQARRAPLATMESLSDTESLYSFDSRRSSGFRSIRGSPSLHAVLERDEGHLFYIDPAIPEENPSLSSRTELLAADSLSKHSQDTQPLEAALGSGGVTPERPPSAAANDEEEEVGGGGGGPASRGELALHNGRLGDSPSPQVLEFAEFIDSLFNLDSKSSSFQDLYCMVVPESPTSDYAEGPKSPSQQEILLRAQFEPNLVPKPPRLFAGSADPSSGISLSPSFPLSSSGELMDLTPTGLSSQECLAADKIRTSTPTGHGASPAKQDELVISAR

[4] = molecular target: T3, Fatty-acid amide hydrolase 1 (Rattus norvegicus) (UniProt P97612); test: Inhibition of rat histidine tagged FAAH expressed in Escherichia coli at 10 uM by coumarin ester substrate fluorescence assay
T3 sequence (whole entry): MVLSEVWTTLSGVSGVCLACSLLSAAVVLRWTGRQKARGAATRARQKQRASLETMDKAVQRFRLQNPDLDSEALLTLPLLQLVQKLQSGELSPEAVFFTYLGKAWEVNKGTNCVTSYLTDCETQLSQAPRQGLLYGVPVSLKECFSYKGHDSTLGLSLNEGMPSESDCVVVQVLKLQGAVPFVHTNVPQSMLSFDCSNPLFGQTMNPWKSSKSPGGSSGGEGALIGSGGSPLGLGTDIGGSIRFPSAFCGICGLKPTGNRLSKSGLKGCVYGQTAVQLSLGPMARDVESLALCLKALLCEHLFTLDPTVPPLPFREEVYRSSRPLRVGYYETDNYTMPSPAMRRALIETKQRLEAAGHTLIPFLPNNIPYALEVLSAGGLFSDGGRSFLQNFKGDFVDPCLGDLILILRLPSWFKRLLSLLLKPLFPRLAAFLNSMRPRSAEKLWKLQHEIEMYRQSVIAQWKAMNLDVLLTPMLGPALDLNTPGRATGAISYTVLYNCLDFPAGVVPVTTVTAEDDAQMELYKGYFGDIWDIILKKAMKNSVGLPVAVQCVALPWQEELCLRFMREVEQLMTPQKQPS

[5] = species on record: Sus scrofa; test: Inhibition of porcine pancreatic lipase type 2 at 10 uM by FRET assay
[6] = molecular target: T2, Diacylglycerol lipase-alpha (Homo sapiens); test: Inhibition of human DAGLalpha expressed in HEK293T cell membrane using [14C]SAG substrate at 10 uM in presence of 0.05% Triton X-100 by scintillation counting based radio-TLC assay; assay type: cell membranes; conditions: HEK-293T
Outline: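 Sonicated HEK293T protein (100 μg) in 50 mM Tris pH 7.4 with 10 mM CaCl2. Inhibitor in DMSO (10% DMSO standard) preincubated 15 min at 37 °C. [14C]SAG was added to 20 μM final for 20 min at 37 °C, with Triton X-100 where the line states it. Quenched with 2:1 CHCl3/MeOH. Silica TLC in CHCl3/MeOH/NH4OH 86:14:0.75, then 12 h phosphorimaging. Activity = (2-AG+AA)/(2-AG+AA+SAG). Background-subtracted; n=1–2.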

Row | SMILES | inhibition [1] [%] | inhibition [2] [%] | inhibition [3] [%] | inhibition [4] [%] | inhibition [5] [%] | inhibition [6] [%]
1 | O=C(Oc1ccc([N+](=O)[O-])cc1)N1CCC(C(O)(c2ccc3c(c2)OCO3)c2ccc3c(c2)OCO3)CC1 | 100 | 36 | 59 | 97 | 36 | –
2 | CCCCCCCCCCC[C@@H](C[C@@H]1OC(=O)[C@H]1CCCCCC)OC(=O)[C@@H](NC=O)[C@@H](C)CC | 16 | 84 | 92 | 7 | 99 | 98
3 | CCCCCCCCCCC[C@@H](C[C@@H]1OC(=O)[C@H]1CCCCCC)OC(=O)[C@@H](NC=O)[C@H](C)CC | 1 | 61 | 92 | 3 | 98 | 95
4 | CCCCCCCCCCC[C@@H](C[C@@H]1OC(=O)[C@H]1CCCCCC)OC(=O)[C@H](CC)NC=O | 45 | 80 | 93 | 12 | 97 | 99
5 | CCCCCCCCCCC[C@@H](C[C@@H]1OC(=O)[C@H]1CCCCCC)OC(=O)[C@H](NC=O)[C@@H](C)CC | 42 | 68 | 90 | 0 | 95 | 86
6 | CCCCCCCCCCC[C@@H](C[C@@H]1OC(=O)[C@H]1CCCCCC)OC(=O)[C@H](NC=O)[C@H](C)CC | 39 | 86 | 90 | 28 | 99 | 78
7 | CCCCCCCCCCC[C@@H](C[C@@H]1OC(=O)[C@H]1CCCCCC)OC(=O)[C@H](CC(C)C)NC=O [ORLISTAT] | 47 | – | – | 6 | 98 | 100
